Reference: ChEMBL document CHEMBL1141446, “Uncovering biosynthetic potential of plant-associated fungi: effect of culture conditions on metabolite production by Paraphaeosphaeria quadriseptata and Chaetomium chiversii” (J Nat Prod, 2007)
Active and inactive are the calls of the source. The rule behind the calls is not given here.

Tests used:
[1] = test system: NCI-H460; test: Antiproliferative activity against human NCI-H460 cells by MTT assay; type: functional, cell-based
How it was run: (§1)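 Cells were exposed for 72 h to serial dilutions of test compound in RPMI 1640 supplemented with 10% fetal bovine serum. Viability was read by MTT assay, and IC50 was taken as the concentration giving 50% inhibition of proliferation/survival. A positive control was run alongside.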

[2] = test system: MCF7; test: Antiproliferative activity against human MCF7 cells by MTT assay; type: functional, cell-based; how it was run: as §1
[3] = test system: SF-268; test: Antiproliferative activity against human SF268 cells by MTT assay; type: functional, cell-based; how it was run: as §1
[4] = organism: Mus musculus; test: Induction of heat shock in mouse 3T3-Y9/B12 reporter cells at 5 uM by heat shock induction assay; type: functional

| SMILES | IC50 [1] [nM] | IC50 [2] [nM] | IC50 [3] [nM] | Activity [4] |
| --- | --- | --- | --- | --- |
| C[C@@H]1C[C@H]2O[C@@H]2C[C@H](O)/C=C/C(=O)Cc2cc(O)cc(O)c2C(=O)O1 | 300 | 150 | 550 | Active |
| C[C@@H]1C[C@H]2O[C@@H]2/C=C\C=C\C(=O)Cc2cc(O)cc(O)c2C(=O)O1 [MONOCILLIN I] | 350 | 600 | 720 | Active |
| COc1cccc2c1C(=O)c1c(O)c3c(c(O)c1C2=O)C[C@@](O)(C(=O)CO)C[C@@H]3O[C@H]1C[C@H](N)[C@H](O)[C@H](C)O1 [DOXORUBICIN] | 10 |  |  |  |
| C[C@@H]1C[C@H]2O[C@@H]2CC/C=C/C(=O)Cc2cc(O)cc(O)c2C(=O)O1 [MONOCILLIN III] | 500 | 400 | 300 | Active |
| C[C@@H]1C[C@H]2O[C@@H]2/C=C\C=C\C(=O)Cc2c(Cl)c(O)cc(O)c2C(=O)O1 |  |  |  | Active |
